From ChEMBL document CHEMBL1135672, “QSAR evaluation of the Ch'an Su and related bufadienolides against the colchicine-resistant primary liver carcinoma cell line PLC/PRF/5(1)” (J Med Chem, 2002)
Converted amounts (≈) assume the structure as drawn.

What was measured:
[1] = Inhibitory activity against colchicine resistant parent primary liver carcinoma (PLC) cell line PLC/PRF/5; type: functional, Homo sapiens
Summary of the method: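 PLC/PRF/5 cells were precultured 24 h at 37 °C in 5% CO₂ in 96-well plates, then given colchicine at 0.5 μg/mL. Test compounds were added in dilutions of 10⁻²–10⁻⁶ μg/mL and incubated 72 h at 37 °C in 5% CO₂. Survival was read by MTT. IC50 is the μg/mL giving 50% growth inhibition of the colchicine-resistant cells.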

[2] = Inhibitory activity against the primary liver carcinoma (PLC) cell line PLC/PRF/5; type: functional, Homo sapiens

Compound	IC50 [1]	IC50 [2]
CC(=O)O[C@H]1CC[C@@]2(C)[C@H](CC[C@@H]3[C@@H]2CC[C@]2(C)[C@@H](c4ccc(=O)oc4)C(=O)[C@H]4O[C@@]432)C1	7.6 µg/mL (≈ 17.3 µM)	2.4 µg/mL (≈ 5.45 µM)
CC(=O)O[C@H]1CC[C@@]2(C)[C@H](CC[C@@H]3[C@@H]2[C@H](O)C(=O)[C@]2(C)[C@@H](c4ccc(=O)oc4)CC[C@]32O)C1	6.8 µg/mL (≈ 14.8 µM)	0.87 µg/mL (≈ 1.9 µM)
CCOC(=O)C/C=C/C1=CO[C@]23CCC1[C@@]2(C)CC[C@H]1[C@H]3CC[C@@H]2C[C@@H](O)CC[C@@]21C	9.5 µg/mL (≈ 22.2 µM)	7.5 µg/mL (≈ 17.5 µM)
C=C(C)C(=O)O[C@H]1CC[C@@]2(C)[C@H](CC[C@@H]3[C@@H]2CC[C@]2(C)[C@@H](c4ccc(=O)oc4)CC[C@]32O)C1	0.097 µg/mL (≈ 0.213 µM)	0.059 µg/mL (≈ 0.13 µM)
C[C@]12CCC(=O)C=C1CCC1C2CC[C@]2(C)[C@@H](c3ccc(=O)oc3)CC[C@]12O (some centres undefined)	0.82 µg/mL (≈ 2.14 µM)	0.00019 µg/mL (≈ 0.000497 µM)
C[C@]12CC[C@H](O)C=C1CCC1C2CC[C@]2(C)[C@@H](c3ccc(=O)oc3)CC[C@]12O (some centres undefined)	0.00032 µg/mL (≈ 0.000832 µM)	0.00031 µg/mL (≈ 0.000806 µM)
C[C@]12CC[C@H]3[C@@H](CC[C@@H]4C[C@@H](O)CC[C@@]43C=O)[C@]13O[C@@H]3C[C@@H]2c1ccc(=O)oc1	0.075 µg/mL (≈ 0.188 µM)	0.0089 µg/mL (≈ 0.0223 µM)
CC(=O)O[C@H]1[C@H]2O[C@]23[C@@H]2CC[C@@H]4C[C@@H](OC(=O)CCC(=O)O)CC[C@]4(C)[C@H]2CC[C@]3(C)[C@H]1c1ccc(=O)oc1	0.96 µg/mL (≈ 1.77 µM)	0.85 µg/mL (≈ 1.57 µM)
C[C@]12CC[C@H](O)C[C@@]1(O)CCC1C2CC[C@]2(C)[C@@H](c3ccc(=O)oc3)C[C@@H]3O[C@@]132 (some centres undefined)	0.49 µg/mL (≈ 1.22 µM)	0.52 µg/mL (≈ 1.3 µM)
COC(=O)CCCCCCC(=O)O[C@H]1CC[C@@]2(C)[C@H](CC[C@@H]3[C@@H]2CC[C@]2(C)[C@@H](C4=CC(=O)OC4)CC[C@]32O)C1	0.98 µg/mL (≈ 1.8 µM)	0.53 µg/mL (≈ 0.973 µM)
CC(=O)O[C@H]1CC[C@@]2(C)[C@H](CC[C@@H]3[C@@H]2CC[C@]2(C)[C@@H](c4ccc(=O)oc4)CC(=O)[C@]32O)C1	6.4 µg/mL (≈ 14.5 µM)	0.077 µg/mL (≈ 0.174 µM)
CC(=O)O[C@H]1[C@H]2O[C@]23[C@@H]2CC[C@@H]4CC(=O)CC[C@]4(C)[C@H]2CC[C@]3(C)[C@H]1c1ccc(=O)oc1	0.77 µg/mL (≈ 1.75 µM)	0.056 µg/mL (≈ 0.127 µM)
C[C@]12CC[C@H](O)C[C@H]1CC[C@@H]1[C@@H]2CC[C@]2(C)C3CC[C@]12OC=C3/C=C/CC(=O)O	> 50 µg/mL	10 µg/mL (≈ 25 µM)
CC(=O)O[C@H]1[C@H]2O[C@]23[C@@H]2CC[C@@H]4C[C@H](O)CC[C@]4(C)[C@H]2CC[C@]3(C)[C@H]1c1ccc(=O)oc1	0.9 µg/mL (≈ 2.03 µM)	0.098 µg/mL (≈ 0.221 µM)
CC(=O)O[C@H]1[C@H]2O[C@]23[C@@H]2CC[C@@H]4C[C@@H](OC(=O)CCCCCCC(=O)O)CC[C@]4(C)[C@H]2CC[C@]3(C)[C@H]1c1ccc(=O)oc1	0.06 µg/mL (≈ 0.1 µM)	0.01 µg/mL (≈ 0.0167 µM)
CC(=O)O[C@H]1CC[C@@]2(C)[C@H](CC[C@@H]3[C@@H]2CC[C@]2(C)[C@@H](c4ccc(=O)oc4)[C@@H](OC(=O)CCC(=O)O)[C@H]4O[C@]342)C1	> 50 µg/mL	50 µg/mL (≈ 92.1 µM)

Compound	IC50 [1]	IC50 [2]
CC(=O)O[C@H]1[C@H]2O[C@]23[C@@H]2CC[C@@H]4C[C@@H](OC(=O)c5cc([N+](=O)[O-])cc([N+](=O)[O-])c5)CC[C@]4(C)[C@H]2CC[C@]3(C)[C@H]1c1ccc(=O)oc1	9.6 µg/mL (≈ 15.1 µM)	0.78 µg/mL (≈ 1.23 µM)
C[C@]12CC[C@H](O)C[C@H]1CC[C@@H]1[C@@H]2CC[C@]2(C)[C@@H](c3ccc(=O)oc3)C[C@H](O)[C@]12O	30 µg/mL (≈ 74.5 µM)	35 µg/mL (≈ 86.9 µM)
C[C@]12CC[C@H](O)C[C@H]1CC[C@@H]1[C@@H]2CC[C@]2(C)[C@@H](c3ccc(=O)oc3)C[C@H](O)[C@]12Cl	0.82 µg/mL (≈ 1.95 µM)	0.07 µg/mL (≈ 0.166 µM)
CC(C)(C)OC(=O)NNC(=O)CCC(=O)O[C@H]1CC[C@@]2(C)[C@H](CC[C@@H]3[C@@H]2CC[C@]2(C)[C@@H](c4ccc(=O)oc4)CC[C@]32O)C1	0.0056 µg/mL (≈ 0.00932 µM)	0.00062 µg/mL (≈ 0.00103 µM)
CC(=O)O[C@H]1CC[C@@]2(C)[C@H](CC[C@@H]3[C@@H]2CC[C@]2(C)[C@@H](c4ccc(=O)oc4)[C@@H](OC(C)=O)[C@H]4O[C@]342)C1	0.092 µg/mL (≈ 0.19 µM)	0.04 µg/mL (≈ 0.0825 µM)
CC(=O)O[C@@H]1CC[C@]2(C)C3CC[C@]4(C)[C@@H](c5ccc(=O)oc5)C[C@@H]5O[C@@]54C3CC[C@@H]2C1 (some centres undefined)	43 µg/mL (≈ 101 µM)	4.7 µg/mL (≈ 11 µM)
C[C@]12CCC(=O)C[C@H]1CCC1C2CC[C@]2(C)[C@@H](c3ccc(=O)oc3)C[C@@H]3O[C@@]132 (some centres undefined)	43 µg/mL (≈ 112 µM)	8.7 µg/mL (≈ 22.7 µM)
CC(=O)O[C@H]1CC[C@]2(C)C3CC[C@]4(C)[C@@H](c5ccc(=O)oc5)[C@@H](OC(C)=O)C[C@@]4(O)C3CC[C@@H]2C1 (some centres undefined)	21 µg/mL (≈ 43.2 µM)	7.5 µg/mL (≈ 15.4 µM)
CC(=O)CC1OC2C(C1C=O)[C@@]1(C)CC[C@H]3[C@@H](CC[C@@H]4C[C@@H](O)CC[C@@]43C)[C@]13O[C@H]23 (some centres undefined)	> 50 µg/mL	26 µg/mL (≈ 62.4 µM)
C[C@]12CC[C@@H](O)C[C@H]1CC[C@@H]1[C@@H]2CC[C@]2(C)[C@@H](c3ccc(=O)oc3)C[C@H]3O[C@]132	43 µg/mL (≈ 112 µM)	8.3 µg/mL (≈ 21.6 µM)
CC(=O)O[C@@H]1C[C@]2(C)[C@@H](c3ccc(=O)oc3)CC[C@]2(O)[C@@H]2CC[C@@H]3CC(=O)CC[C@]3(C)[C@H]21	5.6 µg/mL (≈ 12.7 µM)	0.79 µg/mL (≈ 1.79 µM)
C[C@]12CC[C@H]3[C@@H](CC[C@@H]4C[C@@H](O)CC[C@@]43CO)[C@]13O[C@@H]3C[C@@H]2c1ccc(=O)oc1	8.2 µg/mL (≈ 20.5 µM)	0.61 µg/mL (≈ 1.52 µM)
C[C@]12CCC3C(CC[C@@H]4C[C@@H](O)CC[C@]34C)C1=CC[C@@H]2c1ccc(=O)oc1 (some centres undefined)	0.9 µg/mL (≈ 2.44 µM)	0.83 µg/mL (≈ 2.25 µM)
CC(=O)CC1CC2C(O1)[C@H]1O[C@]13[C@@H]1CC[C@@H]4C[C@@H](O)CC[C@]4(C)[C@H]1CC[C@]23C (some centres undefined)	> 50 µg/mL	9.5 µg/mL (≈ 24.5 µM)
COC(=O)C/C=C/C1=CO[C@]23CCC1[C@@]2(C)C[C@@H](OC(C)=O)[C@H]1[C@H]3CC[C@@H]2C[C@@H](OC(C)=O)CC[C@@]21C	20 µg/mL (≈ 38.9 µM)	9.7 µg/mL (≈ 18.8 µM)
CC(=O)O[C@H]1CC[C@@]2(C)[C@H](CC[C@@H]3[C@@H]2CC[C@]2(C)[C@@H](c4ccc(=O)oc4)[C@H](O)[C@H]4O[C@]342)C1	7.5 µg/mL (≈ 16.9 µM)	6.7 µg/mL (≈ 15.1 µM)
